# Screening data (PubChem BioAssay)
# KCNQ1 block: inhibitors of human KCNQ1 channel, primary screen, cell-based, thallium flux, high-throughput; CHO-K1 KCNQ1, FluxOR thallium flux fluorescence; active compounds read high; B-score at 10 µM; 310,000 tested, 1.3% active; AID 2642, 2010;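 active means compounds whose thallium flux B-score, printed positive for inhibition, exceeds three library SD while starting fluorescence stays within three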;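 further: channel opened by potassium depolarization with thallium stimulus after 20 min compound exposure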
# KCNK9 block: KCNK9 potassium channel inhibitors, primary screen, HEK293 cells, thallium flux. FluxOR thallium flux fluorescence; active compounds read low. Potassium channel subfamily K member 9 (Homo sapiens), Q9NPC2. B-score at 10 µM. 310,000 tested, 1.2% active;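 active means ratio B-score over 3 SD below the library mean, with starting fluorescence within 5 SD of its mean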;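 further: negative B-score means less thallium flux so channel inhibition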
# KCNK3 block: human KCNK3 channel inhibitors, primary screen, CHO cells, FluxOR thallium flux, B-score | Potassium channel subfamily K member 3 (Homo sapiens), O14649 | FluxOR fluorescence; active compounds read low | B-score at 10 µM | 340,000 tested, 0.84% active;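 active means B-score under library mean minus 4 SD, starting fluorescence ratio at most library mean plus 5 SD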;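 further: more negative B-score means stronger inhibition of thallium flux through KCNK3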
# hERG rescue: hERG rescue from dofetilide block, primary screen, cell-based, CHO-hERG, FluxOR thallium flux, dofetilide IC70. 310,000 tested, 0.51% active. dofetilide IC70 present. Voltage-gated inwardly rectifying potassium channel KCNH2 (Homo sapiens), Q12809. activation (rescue from dofetilide block), less the hit threshold, % at 10 µM. AID 1511, 2009;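 active means activation above the mean of controls blocked by dofetilide plus 5 SD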;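 further: thallium influx through hERG after potassium depolarization seen as dye fluorescence rise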
# KCNQ1 act: potentiators or activators of KCNQ1 channel, primary screen, cell-based, thallium flux, high-throughput. CHO-K1 KCNQ1, thallium flux FluxOR fluorescence; active compounds read high. 310,000 tested, 0.35% active. B-score at 10 µM. Potassium voltage-gated channel subfamily KQT member 1 (Homo sapiens), P51787;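 active means fluorescence ratio B-score, a plate-corrected score, at least three library SD, with initial intensity B-score within 5 SD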
#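 Assay system: stable KCNQ1 CHO-K1 line; medium: assay buffer, equal DMSO in all wells; timing: 90 min dye loading and 20 min compound exposure, both at room temperature; technique: kinetic FluxOR thallium fluorescence, 10-s 1-Hz baseline, 110-s post-stimulus read; read-out basis: B score of baseline-normalized fluorescence ratio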
# Kir21 block: inhibitors of mouse Kir2.1 inward-rectifier potassium channel; Inward rectifier potassium channel 2 (Mus musculus), P35561; HEK293-Kir2.1, FluxOR thallium flux fluorescence; active compounds read low; 310,000 tested, 0.85% active; B-score at 10 µM;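 active means fluorescence ratio B-score at or below minus 3 SD of library scores, with starting-brightness B-score within 2 SD, cut at about -4.2 in these data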;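 further: channel flux triggered by added potassium and thallium sulfate stimulus; B-score of peak minus minimum fluorescence over baseline after thallium stimulus; more negative B-score means stronger Kir2.1 block with less thallium influx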
# Target sequence (P35561 whole entry, looked up): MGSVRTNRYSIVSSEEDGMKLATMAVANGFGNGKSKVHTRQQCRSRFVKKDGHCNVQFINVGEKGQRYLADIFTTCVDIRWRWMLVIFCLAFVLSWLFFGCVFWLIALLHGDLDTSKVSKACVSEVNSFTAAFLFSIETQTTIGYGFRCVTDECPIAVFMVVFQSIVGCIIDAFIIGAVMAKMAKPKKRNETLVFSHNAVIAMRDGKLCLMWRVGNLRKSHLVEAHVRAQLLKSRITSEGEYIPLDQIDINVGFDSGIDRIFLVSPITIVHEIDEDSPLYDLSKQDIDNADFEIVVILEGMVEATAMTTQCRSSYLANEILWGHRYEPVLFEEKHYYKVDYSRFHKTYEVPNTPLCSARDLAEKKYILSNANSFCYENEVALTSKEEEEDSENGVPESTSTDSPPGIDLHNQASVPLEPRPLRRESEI
# * hit, by the source's call; i = inactive; . = not tested or not shown. This is a sample that favours compounds with a hit; in the whole collection about 3.7% have one here.
SMILES,KCNQ1 block,KCNK9 block,KCNK3 block,hERG rescue,KCNQ1 act,Kir21 block
CCN(Cc1nc2cc(Cl)ccc2c(=O)[nH]1)C(=O)c1cc(C2CC2)nn1-c1ccccc1,.,.,i,.,.,.
O=C(NC(=S)N1CCc2ccccc21)C1CCC1,i,i,i,-4,i,0.42
O=C(N/N=C/C(Br)=C/c1ccccc1)c1ccccc1[N+](=O)[O-],i,-6.9*,i,-7,i,-0.02
O=C(COC(=O)C1CCN(S(=O)(=O)c2cccs2)CC1)c1cc2ccccc2o1,i,-7.8*,i,-9,i,-0.58
Cc1cccc(C)c1N(C(=O)c1ccco1)C(C(=O)NC1CCCC1)c1ccncc1 (centres undefined),i,i,i,-7,i,0.67
O=C(CCc1nc(-c2ccc(Cl)cc2)no1)NC1CCCCC1,i,i,i,-10,i,1.1
COc1ccc(C(=O)C2CCCN(Cc3cc(C)c(O)c(C)c3)C2)c(OC)c1 (centres undefined),i,i,i,-6,i,-1.5
CCN(CC)CCNC(=O)C1CCN(S(=O)(=O)c2c(C)noc2/C=C/c2ccccc2F)CC1,i,i,i,-12,i,-4.6*
Cc1onc(-c2c(Cl)cccc2Cl)c1C(=O)ONC(=O)c1ccccc1,i,i,i,-8,i,-5.2*
COc1cc(C(=O)Nc2cccc(S(=O)(=O)N3CCCC3)c2)cc(OC)c1C,i,-7.7*,i,-12,i,-0.93
Cc1ccc(S(=O)(=O)C(C)C(=O)c2ccc3c(c2)OCCO3)cc1 (centres undefined),i,i,i,-16,i,-4.3*
CCC(CCC(=O)Nc1ccc(S(N)(=O)=O)cc1)C(=O)O (centres undefined),i,i,i,5.1*,i,-0.89
C#CCN(C[C@@H](CC(C)C)NC(=O)OC(C)(C)C)S(=O)(=O)c1ccc(Br)cc1F,.,.,i,.,.,.
NC(=S)N=Nc1c(O)n(Cc2ccccc2)c2ccccc12,i,i,i,-4,i,3.2
Cc1c(C(=O)Nc2ccc(F)cc2)oc2ccc(S(=O)(=O)N3CCCC3)cc12,i,i,i,-1,i,0.59
CC1(C)CC(=O)c2c(nn(-c3ccccc3)c2-c2ccncc2)C1,i,i,i,7.1*,i,-0.22
COC(=O)c1ccccc1NC(=O)Cn1cnc2c(cnn2-c2ccccc2)c1=O,i,i,i,4.8*,i,-0.3
CCOC(=O)c1sc(NC(=O)CSc2nnc(C)s2)c(C(=O)OCC)c1C,i,-6.8*,i,-7,i,0.24
CCn1c(CSCc2ccc(C)cc2)nnc1SCC(=O)NCc1ccccc1,i,i,i,-20,i,-6*
CCOC(=O)c1oc2ccccc2c1NC(=O)c1ccc2c(c1)OCO2,i,i,i,-11,i,-2.4
Cc1ccc2c(c1C)C(=O)C(=O)N2,.,.,i,.,.,.
CCOC(=O)Cc1ccc(NC(=O)c2cccc([N+](=O)[O-])c2)cc1,i,i,i,2,i,0.03
COc1ccc(-c2noc3c2-c2nc(-c4ccccc4F)sc2CC3)cc1,i,i,i,-12,i,-0.07
O=C(O)c1sccc1NC(=O)c1c(Cl)cccc1Cl,i,i,i,-11,i,-0.31
C=CCNC(=S)Nc1sc2c(c1C(=O)OCC)CC(C(C)C)OC2 (centres undefined),i,i,i,-1,48*,1.1
Cc1cc(=O)oc2cc(OC(C(=O)O)c3ccccc3)ccc12 (centres undefined),i,i,i,6.7*,i,-0.63
COc1ccc(-n2nc(C(=O)NCC(=O)N3CCN(c4ccccn4)CC3)c3ccccc3c2=O)cc1Cl,i,i,i,-5,i,-0.73
O=C(NCc1ccco1)c1cc2sccc2n1Cc1ccccc1,i,-6.9*,i,-7,i,-0.47
